Molecules are shown by their SMILES.

This passage reports IC50 and inhibition results from ChEMBL document CHEMBL3352788, “Characterization of selective exosite-binding inhibitors of matrix metalloproteinase 13 that prevent articular cartilage degradation in vitro” (J Med Chem, 2014).

The target in one test is T1, Cytochrome P450 2C8 (Homo sapiens, UniProt P10632).
T1 sequence (P10632 whole entry): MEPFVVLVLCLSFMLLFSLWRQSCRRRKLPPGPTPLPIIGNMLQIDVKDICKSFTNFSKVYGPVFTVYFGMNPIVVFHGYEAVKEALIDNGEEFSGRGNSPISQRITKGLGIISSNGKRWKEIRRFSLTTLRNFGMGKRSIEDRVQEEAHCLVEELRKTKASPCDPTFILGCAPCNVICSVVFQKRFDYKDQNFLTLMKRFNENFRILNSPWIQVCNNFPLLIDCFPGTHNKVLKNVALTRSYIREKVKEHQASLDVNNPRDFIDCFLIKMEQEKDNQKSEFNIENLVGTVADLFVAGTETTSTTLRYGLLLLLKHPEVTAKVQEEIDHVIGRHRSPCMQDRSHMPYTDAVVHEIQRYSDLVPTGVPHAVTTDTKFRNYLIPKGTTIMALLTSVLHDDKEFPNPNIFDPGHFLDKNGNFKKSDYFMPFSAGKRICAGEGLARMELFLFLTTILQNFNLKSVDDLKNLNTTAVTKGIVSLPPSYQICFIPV
Put plainly: Inhibition of CYP2C8 (unknown origin) using amodiaquine substrate. The class given is ADME. The essentials:
(§1)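 Human liver microsomes with probe substrate and an NADPH-regenerating system in 0.1 M potassium phosphate pH 7.4 at 37 °C, run in duplicate. Inhibitor at 0–20 μM (0–2.5 μM for one compound), eight concentrations. Reactions were stopped with acetonitrile/formic acid containing isotope-labelled internal standard, and metabolite area ratios were compared with and without inhibitor. IC50 was taken by linear interpolation between bracketing concentrations.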

The target of another test is Cytochrome P450 2C9 (Homo sapiens, UniProt P11712). Put plainly: Inhibition of CYP2C9 (unknown origin) using diclofenac substrate. The class given is ADME. The method, boiled down: as §1
Sequence of Cytochrome P450 2C9 (P11712 whole entry): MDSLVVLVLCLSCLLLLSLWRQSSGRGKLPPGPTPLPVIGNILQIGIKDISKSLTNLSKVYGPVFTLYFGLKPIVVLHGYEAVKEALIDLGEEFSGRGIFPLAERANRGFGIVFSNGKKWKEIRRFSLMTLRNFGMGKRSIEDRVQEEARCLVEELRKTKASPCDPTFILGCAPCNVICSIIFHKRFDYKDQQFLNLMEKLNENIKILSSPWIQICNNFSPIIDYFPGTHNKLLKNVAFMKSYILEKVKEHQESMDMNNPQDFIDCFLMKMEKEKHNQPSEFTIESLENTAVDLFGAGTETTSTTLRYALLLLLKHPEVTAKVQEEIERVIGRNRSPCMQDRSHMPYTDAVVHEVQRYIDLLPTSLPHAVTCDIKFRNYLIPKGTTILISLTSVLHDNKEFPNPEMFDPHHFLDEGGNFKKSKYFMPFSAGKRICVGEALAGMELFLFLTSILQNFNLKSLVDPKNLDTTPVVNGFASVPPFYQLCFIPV
A further test addresses T2, Cytochrome P450 2B6 (Homo sapiens, UniProt P20813).
T2 sequence (P20813 whole entry): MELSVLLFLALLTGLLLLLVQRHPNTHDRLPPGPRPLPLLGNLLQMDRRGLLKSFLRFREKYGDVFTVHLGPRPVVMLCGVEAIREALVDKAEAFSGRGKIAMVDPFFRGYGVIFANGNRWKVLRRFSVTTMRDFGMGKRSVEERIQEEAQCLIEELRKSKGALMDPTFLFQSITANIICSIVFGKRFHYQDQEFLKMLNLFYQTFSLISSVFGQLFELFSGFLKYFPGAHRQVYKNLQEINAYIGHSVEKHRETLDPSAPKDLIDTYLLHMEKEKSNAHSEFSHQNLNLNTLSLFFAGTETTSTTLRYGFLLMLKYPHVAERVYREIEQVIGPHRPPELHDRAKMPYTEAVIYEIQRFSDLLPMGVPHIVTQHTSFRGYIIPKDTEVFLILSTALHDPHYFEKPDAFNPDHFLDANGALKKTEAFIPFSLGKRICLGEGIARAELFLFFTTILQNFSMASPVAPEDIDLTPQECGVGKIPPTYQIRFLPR
Put plainly: Inhibition of CYP2B6 (unknown origin) using bupropion substrate. The class given is ADME. The essentials: as §1

In the next test the target is Cytochrome P450 3A4 (Homo sapiens, UniProt P08684). The experiment in a line: Inhibition of CYP3A4 (unknown origin) using midazolam substrate. Format: ADME. The essentials:
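Reactions stopped with acetonitrile/0.1% formic acid plus labelled internal standard. Metabolite measured by LC-MS area ratio. IC50 by linear interpolation.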

Test [1] deals with Prothrombin (Homo sapiens) (UniProt P00734). The experiment in a line: Inhibition of recombinant human thrombin using PRTLT substrate at up to 20 uM after 3 hrs. The essentials: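 Each protease was preincubated 30 min at 25 °C with compound in its assay buffer. Peptide substrate was then added and the reaction ran 3 h at 25 °C before quenching with SDS/EDTA/iodoacetate. Substrate-to-product conversion (%) was read by microfluidic electrophoresis. Compounds were tested in singlicate as 12-point 3-fold dilutions from 20 μM to 0.1 nM. IC50 was taken as the concentration giving 50% of no-compound control activity.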

In test [2] the target is Angiotensin-converting enzyme (Homo sapiens) (UniProt P12821). The experiment in a line: Inhibition of recombinant human ACE using RPFNYLAK substrate up to 20 uM. The method, boiled down:
(§2)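 Outsourced microfluidic protease panel. Compound was preincubated with each protease for 30 min at 25 °C, then peptide substrate was added for 3 h at 25 °C and quenched with SDS/EDTA/iodoacetate. Substrate-to-product conversion was measured on LabChip. Compounds were tested singly in a 12-point 3-fold dilution series, top 20 μM (5 μM for two reference compounds).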

The next test deals with T3, Caspase-2 (Homo sapiens) (UniProt P42575).
T3 sequence (whole entry): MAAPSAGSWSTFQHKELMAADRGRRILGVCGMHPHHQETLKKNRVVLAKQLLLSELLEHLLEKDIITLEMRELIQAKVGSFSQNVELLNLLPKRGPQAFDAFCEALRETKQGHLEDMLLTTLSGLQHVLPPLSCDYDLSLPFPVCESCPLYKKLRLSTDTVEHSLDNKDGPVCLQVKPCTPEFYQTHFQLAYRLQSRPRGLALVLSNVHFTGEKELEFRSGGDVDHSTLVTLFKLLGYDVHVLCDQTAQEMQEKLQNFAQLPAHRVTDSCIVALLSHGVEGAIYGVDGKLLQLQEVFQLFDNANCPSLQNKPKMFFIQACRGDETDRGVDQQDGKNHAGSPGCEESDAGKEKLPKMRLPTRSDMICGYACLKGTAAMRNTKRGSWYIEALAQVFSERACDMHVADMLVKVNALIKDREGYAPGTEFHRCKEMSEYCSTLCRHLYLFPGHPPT
The experiment in a line: Inhibition of recombinant human caspase 2 using DEVDAA substrate at up to 20 uM after 3 hrs. The method, boiled down: as §2

For test [3], the target named is Matrix metalloproteinase-9 (Homo sapiens) (UniProt P14780). Put plainly: Inhibition of recombinant human MMP-9 using GRIGFL substrate up to 20 uM. The essentials:
as §2

The target of another test is T4, Caspase-1 (Homo sapiens) (UniProt P29466).
T4 sequence (whole entry): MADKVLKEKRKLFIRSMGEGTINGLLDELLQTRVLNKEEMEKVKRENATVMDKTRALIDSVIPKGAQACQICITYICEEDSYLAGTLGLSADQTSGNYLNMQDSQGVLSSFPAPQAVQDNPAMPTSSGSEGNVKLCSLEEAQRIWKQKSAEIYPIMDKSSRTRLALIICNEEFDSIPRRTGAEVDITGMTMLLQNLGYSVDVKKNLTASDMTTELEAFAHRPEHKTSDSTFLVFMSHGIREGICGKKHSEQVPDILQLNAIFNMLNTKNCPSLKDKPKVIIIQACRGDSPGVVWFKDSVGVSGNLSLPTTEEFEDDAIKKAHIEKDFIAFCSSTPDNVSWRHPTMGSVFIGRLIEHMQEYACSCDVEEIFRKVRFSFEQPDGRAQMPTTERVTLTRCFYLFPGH
The experiment in a line: Inhibition of recombinant human caspase 1 using WEHDGPKR substrate at up to 20 uM after 3 hrs. The method, boiled down: as §2

Test [4] concerns the target Beta-secretase 1 (Homo sapiens) (UniProt P56817). Put plainly: Inhibition of recombinant human BACE1 using SEVNLDAEFRKKRR substrate at up to 20 uM after 3 hrs. The essentials:
as §2

Test [5] has as its target Stromelysin-1 (Homo sapiens) (UniProt P08254). The experiment in a line: Inhibition of recombinant human MMP-3 using GRIGFL substrate up to 20 uM. The essentials: as §2

Sequence of Beta-secretase 1 (Homo sapiens) (P56817 whole entry): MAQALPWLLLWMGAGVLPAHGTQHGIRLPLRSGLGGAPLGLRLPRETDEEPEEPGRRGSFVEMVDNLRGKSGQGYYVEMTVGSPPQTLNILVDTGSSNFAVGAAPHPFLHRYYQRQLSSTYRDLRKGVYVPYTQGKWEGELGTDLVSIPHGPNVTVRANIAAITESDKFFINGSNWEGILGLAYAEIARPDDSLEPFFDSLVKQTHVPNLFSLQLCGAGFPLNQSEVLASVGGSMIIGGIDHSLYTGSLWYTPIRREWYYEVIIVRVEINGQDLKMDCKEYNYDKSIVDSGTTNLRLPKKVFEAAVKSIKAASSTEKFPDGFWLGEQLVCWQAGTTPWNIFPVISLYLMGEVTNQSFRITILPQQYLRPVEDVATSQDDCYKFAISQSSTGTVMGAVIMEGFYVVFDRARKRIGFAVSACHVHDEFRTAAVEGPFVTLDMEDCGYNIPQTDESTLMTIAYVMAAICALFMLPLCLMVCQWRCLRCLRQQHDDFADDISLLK
Sequence of Angiotensin-converting enzyme (Homo sapiens) (P12821 whole entry): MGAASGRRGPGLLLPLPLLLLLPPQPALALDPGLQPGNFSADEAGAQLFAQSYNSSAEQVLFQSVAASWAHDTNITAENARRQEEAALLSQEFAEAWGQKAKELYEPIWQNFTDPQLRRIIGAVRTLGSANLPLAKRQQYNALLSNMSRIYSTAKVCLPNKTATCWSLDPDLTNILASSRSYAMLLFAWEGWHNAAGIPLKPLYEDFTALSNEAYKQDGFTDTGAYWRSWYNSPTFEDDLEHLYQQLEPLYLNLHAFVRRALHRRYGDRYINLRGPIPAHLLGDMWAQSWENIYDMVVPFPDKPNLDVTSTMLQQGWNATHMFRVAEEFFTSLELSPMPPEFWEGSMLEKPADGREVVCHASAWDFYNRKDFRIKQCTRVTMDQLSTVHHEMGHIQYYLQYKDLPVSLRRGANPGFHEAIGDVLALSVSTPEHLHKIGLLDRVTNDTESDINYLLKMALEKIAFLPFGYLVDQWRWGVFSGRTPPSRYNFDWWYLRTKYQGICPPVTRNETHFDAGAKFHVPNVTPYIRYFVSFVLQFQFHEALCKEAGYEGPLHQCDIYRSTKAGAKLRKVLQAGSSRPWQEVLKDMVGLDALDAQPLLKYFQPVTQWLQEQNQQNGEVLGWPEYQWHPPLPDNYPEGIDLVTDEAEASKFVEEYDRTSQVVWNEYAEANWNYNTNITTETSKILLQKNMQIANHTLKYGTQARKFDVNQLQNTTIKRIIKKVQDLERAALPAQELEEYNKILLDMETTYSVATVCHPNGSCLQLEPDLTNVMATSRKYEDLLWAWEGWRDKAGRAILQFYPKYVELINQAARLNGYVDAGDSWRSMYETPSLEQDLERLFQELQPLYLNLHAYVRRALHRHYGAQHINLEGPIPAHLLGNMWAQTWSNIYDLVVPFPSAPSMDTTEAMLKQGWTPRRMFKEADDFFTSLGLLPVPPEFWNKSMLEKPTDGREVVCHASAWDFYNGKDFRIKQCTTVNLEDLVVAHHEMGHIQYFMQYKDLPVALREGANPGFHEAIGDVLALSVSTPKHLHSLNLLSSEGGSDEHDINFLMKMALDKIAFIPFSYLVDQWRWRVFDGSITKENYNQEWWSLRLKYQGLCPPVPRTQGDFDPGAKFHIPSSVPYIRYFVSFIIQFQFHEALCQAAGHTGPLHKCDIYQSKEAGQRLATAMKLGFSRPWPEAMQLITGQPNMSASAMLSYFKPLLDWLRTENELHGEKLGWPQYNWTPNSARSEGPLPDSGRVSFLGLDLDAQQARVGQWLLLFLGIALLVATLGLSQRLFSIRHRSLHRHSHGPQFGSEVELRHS
Sequence of Matrix metalloproteinase-9 (Homo sapiens) (P14780 whole entry): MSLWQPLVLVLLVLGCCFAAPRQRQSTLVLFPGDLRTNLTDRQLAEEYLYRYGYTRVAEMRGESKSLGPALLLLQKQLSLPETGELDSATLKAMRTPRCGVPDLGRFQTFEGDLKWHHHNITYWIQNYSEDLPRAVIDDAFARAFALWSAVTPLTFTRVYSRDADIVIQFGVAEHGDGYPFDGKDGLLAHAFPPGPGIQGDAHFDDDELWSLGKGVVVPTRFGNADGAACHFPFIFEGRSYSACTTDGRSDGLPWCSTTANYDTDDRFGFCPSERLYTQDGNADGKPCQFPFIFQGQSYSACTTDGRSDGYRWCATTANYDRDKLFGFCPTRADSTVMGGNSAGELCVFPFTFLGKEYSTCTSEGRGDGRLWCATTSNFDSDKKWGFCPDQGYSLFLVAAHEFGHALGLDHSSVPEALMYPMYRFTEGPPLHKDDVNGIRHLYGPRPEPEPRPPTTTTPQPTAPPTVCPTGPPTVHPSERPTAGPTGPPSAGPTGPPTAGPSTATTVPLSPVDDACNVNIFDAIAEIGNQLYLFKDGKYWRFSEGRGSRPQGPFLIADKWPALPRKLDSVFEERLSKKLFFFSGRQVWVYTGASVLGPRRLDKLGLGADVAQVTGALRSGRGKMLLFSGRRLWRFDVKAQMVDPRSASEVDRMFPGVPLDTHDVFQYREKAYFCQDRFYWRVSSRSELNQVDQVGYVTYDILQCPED
Sequence of Cytochrome P450 3A4 (P08684 whole entry): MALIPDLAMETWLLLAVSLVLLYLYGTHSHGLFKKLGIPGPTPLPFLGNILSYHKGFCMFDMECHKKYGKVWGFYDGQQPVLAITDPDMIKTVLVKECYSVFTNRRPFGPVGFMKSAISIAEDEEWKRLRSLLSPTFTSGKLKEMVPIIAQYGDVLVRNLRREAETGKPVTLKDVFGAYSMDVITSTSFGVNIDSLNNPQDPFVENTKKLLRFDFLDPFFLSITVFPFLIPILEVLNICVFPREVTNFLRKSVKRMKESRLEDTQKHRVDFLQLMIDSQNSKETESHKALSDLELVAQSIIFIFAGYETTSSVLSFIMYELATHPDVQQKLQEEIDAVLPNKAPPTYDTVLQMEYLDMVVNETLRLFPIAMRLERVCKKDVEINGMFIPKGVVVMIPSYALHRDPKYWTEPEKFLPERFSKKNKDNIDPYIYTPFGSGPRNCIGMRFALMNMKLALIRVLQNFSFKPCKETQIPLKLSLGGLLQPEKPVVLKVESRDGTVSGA
Sequence of Stromelysin-1 (Homo sapiens) (P08254 100-477 limits assumed): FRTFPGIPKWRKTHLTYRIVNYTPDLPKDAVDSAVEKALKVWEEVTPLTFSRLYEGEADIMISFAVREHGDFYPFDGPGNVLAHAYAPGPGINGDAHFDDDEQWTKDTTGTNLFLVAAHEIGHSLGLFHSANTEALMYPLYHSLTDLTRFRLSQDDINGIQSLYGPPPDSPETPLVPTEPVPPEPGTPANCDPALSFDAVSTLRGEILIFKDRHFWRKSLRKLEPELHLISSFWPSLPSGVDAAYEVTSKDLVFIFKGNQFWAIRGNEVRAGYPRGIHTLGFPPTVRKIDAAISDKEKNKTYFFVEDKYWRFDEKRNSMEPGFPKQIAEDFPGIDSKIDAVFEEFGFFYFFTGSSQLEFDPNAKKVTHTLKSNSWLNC

The term IC50 denotes the midpoint of a concentration-inhibition curve. As to `Cn1c(=O)n(Cc2ccc(C(=O)O)cc2)c(=O)c2cc(C#CCc3ccccc3)ccc21`, the IC50 against Cytochrome P450 2C8, at Cytochrome P450 2C9, against Cytochrome P450 2B6 and against Cytochrome P450 3A4 was over 2.5 µM in each case.
The term inhibition denotes the percentage by which the read-out fell short of the control. For `Cc1ccc(CSc2nc(O)c3c(n2)CCC3)cc1`, the inhibition in test [1] is under 10%; in test [2] it was over 10%; at Caspase-2 (Homo sapiens), under 10%; in [3] it was over 10%; on Caspase-1 (Homo sapiens), under 10%; in test [4], under 10%. For the same compound, the inhibition in test [5] is over 10%.
Regarding `COC(=O)c1ccc(CSc2nc3c(c(=O)[nH]2)CCC3)cc1`, the IC50 on Cytochrome P450 2C8, against Cytochrome P450 2C9, against Cytochrome P450 2B6 and at Cytochrome P450 3A4 was over 20 µM throughout. The inhibition in [1] was under 10%; in [2], over 10%; on Caspase-2 (Homo sapiens) it was under 10%; in [3], over 10%; on Caspase-1 (Homo sapiens) it was under 10%; in [4], under 10%. In [5], the inhibition was over 10%.
With `Oc1nc(SCc2ccc(Cl)cc2)nc2c1CCC2`, the IC50 was over 20 µM at Cytochrome P450 2C8, 19 µM on Cytochrome P450 2C9, over 20 µM on Cytochrome P450 2B6 and over 20 µM at Cytochrome P450 3A4. Besides, the inhibition was under 10% in test [1]; over 10% in [2]; under 10% at Caspase-2 (Homo sapiens); over 10% in [3]; under 10% at Caspase-1 (Homo sapiens); under 10% in test [4]. Besides, the inhibition in test [5] is over 10%.
With `Cc1cc(CNC(=O)c2cc(C(=O)NCc3ccc(F)c(C)c3)ncn2)ccc1F`, the IC50 against Cytochrome P450 2C8, against Cytochrome P450 2C9 and at Cytochrome P450 2B6 was over 20 µM throughout.
